A short description of series [1]: Antioxidant activity assessed as DPPH-radical scavenging activity at 1 mM incubated for 30 mins under dark condition by microplate reader based assay relative to control. It is filed as functional. An outline of the steps: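 20 µL of 10 mM DMSO stock mixed with 180 µL of 0.2 mM DPPH in methanol (stated test level 1 mM). L-ascorbic acid served as the positive control. Kept 30 min in the dark, then absorbance read at 517 nm. Scavenging % = 100×(Ac−As)/Ac against the untreated control. Three independent experiments, mean ± SD.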
In general terms: The DPPH test is a chemical assay of radical scavenging.

The species named for series [2] is Mus musculus. Nature of the series: Inhibition of tyrosinase in alpha-MSH-stimulated mouse B16F10 cells at 25 uM incubated for 24 hrs by microplate reader based assay. The method, boiled down:
(§1)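 B16F10 cells were seeded at 5x10^4 per well and cultured 24 h, then given 1 µM α-MSH plus agent (0–25 µM; kojic acid 25 µM; arbutin 400 µM) for 24 h. Cells were PBS-washed and lysed in 1% Triton X-100, 0.1 mM PMSF, 50 mM phosphate pH 6.8. Lysate was frozen at −80 °C, then centrifuged. 80 µL supernatant was mixed with 20 µL 10 mM L-DOPA, held 30 min at 37 °C, and OD500 read. Triplicate runs.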

Series [3] is filed under the species Mus musculus. Nature of the series: Inhibition of tyrosinase in alpha-MSH-stimulated mouse B16F10 cells assessed as reduction in melanin levels at 25 uM incubated for 24 hrs by microplate reader based assay relative to control. An outline of the steps: (§2)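 B16F10 cells were seeded at 5x10^4 per well and cultured 24 h at 37 °C, 5% CO2. They were then co-treated with 1 µM α-MSH and test agent (0, 5, 10 or 25 µM) for 24 h, with kojic acid at 25 µM alongside. After two PBS washes, melanin was dissolved in 200 µL 1 M NaOH for 1 h and OD405 read. Triplicate runs.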

Another series has as its system B16-F10. Kind of series: Cytotoxicity in mouse B16F10 cells assessed as reduction in cell viability up to 25 uM incubated for 24 hrs by WST-8 assay. It is filed as cell-based. To be noted: b16-f10, 24 h. The method, boiled down: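 B16F10 murine melanoma cells were grown in DMEM with 10% FBS, penicillin and streptomycin at 37 °C and 5% CO2, seeded at 5x10^4 per well and cultured 24 h. They were then dosed at 0, 5, 10 or 25 for 24 h. WST-8 reagent was added, and OD450 was read. Viability is given as % of untreated cells; triplicate runs.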
(In general: Tetrazolium assays rely on reduction of a dye to a coloured formazan, in cell work by metabolically active cells.)

Series [4] is filed under the species Mus musculus. Nature of the series: Inhibition of tyrosinase in alpha-MSH-stimulated mouse B16F10 cells assessed as reduction in melanin levels at 5 uM incubated for 24 hrs by microplate reader based assay relative to control. An outline of the steps: as §2
The species named for series [5] is Mus musculus. Kind of series: Inhibition of tyrosinase in alpha-MSH-stimulated mouse B16F10 cells assessed as reduction in melanin levels at 10 uM incubated for 24 hrs by microplate reader based assay relative to control. The method, boiled down: as §2
The species named for series [6] is Mus musculus. Nature of the series: Inhibition of tyrosinase in alpha-MSH-stimulated mouse B16F10 cells at 400 uM incubated for 24 hrs by microplate reader based assay. An outline of the steps:
as §1

Active and inactive are the calls of the source. The calls are words filed in the database; no cut-off is given here.

By inhibition is commonly meant the share of the control response that was lost under treatment. With `COc1cc(/C=C/C(=O)NC(=O)c2ccccc2)cc(OC)c1OC`, the inhibition in series [1] came to 6.9%.
`O=c1cc(CO)occ1O`: the results for the inhibition in the series listed under Mus musculus [2] and in the series filed under Mus musculus [3] were 50.3% and 39%, respectively.
For `O=C(/C=C/c1ccc(O)c(O)c1)NC(=O)c1ccccc1`, the Activity result in the series on B16-F10 is on record as “Non-Toxic”. Further, the inhibition in the series listed under Mus musculus [2] was found to be 76.8%; in the series filed under Mus musculus [4], 21.6%; in the series filed under Mus musculus [5] it was 37.6%; in the series listed under Mus musculus [3], 61.8%; in series [1], 82.9%.
For the molecule `OC[C@H]1O[C@@H](Oc2ccc(O)cc2)[C@H](O)[C@@H](O)[C@@H]1O`, the inhibition in the series listed under Mus musculus [6] is 41.8%.
As to `O=C(/C=C/c1cc(Br)c(O)c(Br)c1)NC(=O)c1ccccc1`, the inhibition result in series [1] was “inactive”.
`COc1ccc(/C=C/C(=O)NC(=O)c2ccccc2)c(OC)c1`: the inhibition in series [1] worked out at 5.76%.
Regarding `COc1ccc(/C=C/C(=O)NC(=O)c2ccccc2)cc1O`, the Activity result with B16-F10 is recorded as “Non-Toxic”. The inhibition in the series filed under Mus musculus [2] came out at 59.7%; in the series listed under Mus musculus [4], 9.06%; in the series filed under Mus musculus [5] it was 31.2%; in the series listed under Mus musculus [3], 48%; in series [1], 7.02%.
With `COc1ccc(/C=C/C(=O)NC(=O)c2ccccc2)cc1OC`, the inhibition in series [1] came out at 4.82%.
In the case of `O=C(/C=C/c1ccc(O)cc1)NC(=O)c1ccccc1`, the inhibition in series [1] turned out to be 4.89%.
The same measure, in the same setting: the figure for `COc1ccc(/C=C/C(=O)NC(=O)c2ccccc2)cc1` is 5.61%; for `O=C1O[C@H]([C@@H](O)CO)C(O)=C1O` it is 84.6%.
Same read-out and setting: the figure for `COc1cc(/C=C/C(=O)NC(=O)c2ccccc2)cc(OC)c1O` is 3.76%.
Same read-out and setting: next, `O=C(/C=C/c1ccc(O)c(Br)c1)NC(=O)c1ccccc1`: 17.3%.

Values taken from ChEMBL document CHEMBL4385654, “Inhibitory effects of N-(acryloyl)benzamide derivatives on tyrosinase and melanogenesis” (Bioorg Med Chem, 2019).
